For two compounds, Kd results are on record in publication PMC5159748 (Archives of biochemistry and biophysics, 2016).

In assay [1] the target is T1, K346 (Drosophila kinesin-1 motor domain; apo-K346) (Drosophila melanogaster, UniProt P17210).
T1 sequence (P17210 2-346): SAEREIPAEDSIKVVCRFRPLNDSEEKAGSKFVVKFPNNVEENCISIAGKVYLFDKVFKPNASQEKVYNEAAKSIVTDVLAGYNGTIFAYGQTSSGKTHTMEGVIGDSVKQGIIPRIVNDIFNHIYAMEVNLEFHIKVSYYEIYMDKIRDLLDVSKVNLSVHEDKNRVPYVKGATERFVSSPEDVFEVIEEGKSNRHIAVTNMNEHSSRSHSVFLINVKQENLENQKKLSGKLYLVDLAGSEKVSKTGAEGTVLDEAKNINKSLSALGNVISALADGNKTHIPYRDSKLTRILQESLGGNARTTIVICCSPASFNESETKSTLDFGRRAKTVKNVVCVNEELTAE
In words: stopped-flow FRET. The class given is binding. The gist of the method:
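Apo-K346 (Tev-cleaved, ADP-stripped) at 25 °C in A25 buffer (pH 6.9) with 50 mM KCl and glycerol as indicated. FRET from tyrosines to mdADP: excitation 280 nm, 418 nm long-pass emission. Association: stopped-flow mixing with ≥10-fold excess mdADP, kon = kobs/[mdADP]. Release: 0.84 μM E•mdADP chased with 400 μM MgATP, single-exponential fit. SD from ≥3 transients.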

Assay [2] addresses Microtubules prepared from porcine tubulin, stabilized with paclitaxel (porcine) (UniProt P02550). In words: turbidity increase.

The Kd is the constant that tells how readily two partners part at equilibrium.

Compound `CNc1ccccc1C(=O)O[C@H]1C[C@H](n2cnc3c(N)ncnc32)O[C@@H]1COP(=O)(O)OP(=O)(O)O` [mdADP] registered an equilibrium dissociation constant (Kd) in assay [1] of 0.002 µM. “K346, monomeric Drosophila kinesin-1 motor domain (amino acids 2-346) (from UniProt P17210 2-346) (domain or fragment)” gave a Kd in assay [2] of 1.8 µM.
